The nature of data set [1]: Toxicity in BALB/c mouse implanted with mouse CT26 cells assessed as effect on spleen morphology by measuring necrosis at 50 mg/kg, po administered once daily by H and E staining based histopathological analysis. It is filed as organism-based. The following applies: in vivo. In outline: (§1)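 CT-26 subcutaneous flank tumour model in male BALB/c mice, five per group, dosed orally at 50mg/kg daily in 5% NMP/95% PEG 400 versus vehicle. After treatment, heart, liver, spleen, lung and kidney collected, sectioned and stained with H&E for histological examination.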

Data set [2] is described as follows: Toxicity in BALB/c mouse implanted with mouse CT26 cells assessed as behavioral alteration at 50 mg/kg, po administered once daily. It is filed as organism-based. Particulars: in vivo. In outline: (§2)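 Mice bearing subcutaneous CT-26 tumours, five per group, given 50mg/kg orally each day in 5% NMP/PEG 400, with an equal-volume vehicle control group. Body weight and behaviour monitored over the treatment period.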

Data set [3] is described as follows: Toxicity in BALB/c mouse implanted with mouse CT26 cells assessed as effect on spleen morphology by measuring cell inflammation at 50 mg/kg, po administered once daily by H and E staining based histopathological analysis. The class given is organism-based. Particulars: in vivo. The method, boiled down: as §1
Data set [4] can be described thus: Cardiotoxicity in BALB/c mouse implanted with mouse CT26 cells assessed as effect on heart morphology by measuring necrosis at 50 mg/kg, po administered once daily by H and E staining based histopathological analysis. The class given is toxicity, organism-based. Particulars: in vivo. In outline: as §1
The test system of the next data set is U-251. The experiment in a line: Potency index, ratio of napabucasin IC50 to test compound IC50 for human U251 cells. It is filed as functional.
A short description of data set [5]: Toxicity in BALB/c mouse implanted with mouse CT26 cells assessed as effect on kidney morphology by measuring necrosis at 50 mg/kg, po administered once daily by H and E staining based histopathological analysis. Particulars: in vivo. The class given is organism-based. The method, boiled down: as §1
Data set [6] can be described thus: Toxicity in BALB/c mouse implanted with mouse CT26 cells assessed as change in body weight at 50 mg/kg, po administered once daily. Particulars: in vivo. The class given is organism-based. The method, boiled down: as §2
The subject of another data set is CT26. Nature of the data set: Antiproliferative activity against mouse CT26 cells after 72 hrs by MTT assay. The following applies: CT26, 72 h. It is filed as functional, cell-based. The method, boiled down: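 Cells seeded at 5 × 10^3 per well and cultured 24 h before compound addition at varied concentrations, then grown a further 72 h; 0.5% DMSO as solvent control. MTT (5mg/ml solution) added for 4 h, formazan dissolved in DMSO, absorbance read at 570nm. Each treatment in triplicate; Mean ± SD.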

The test system of another data set is HepG2. The experiment in a line: Decrease in total STAT3 level in human HepG2 cells at 400 nM after 24 to 48 hrs by sandwich-ELISA. It is filed as ADME, cell-based. The following applies: hepg2, 0.4 µM. The method, boiled down: (§3)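 Cells treated 24 or 48 h. Whole-cell lysates made in lysis buffer with protease inhibitor cocktail. Total STAT3 and p-STAT3 Y705 measured by sandwich ELISA. Three repeats; groups compared with control by paired t-test; means ± S.D.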

Data set [7] can be described thus: Toxicity in BALB/c mouse implanted with mouse CT26 cells assessed as effect on kidney morphology by measuring edema at 50 mg/kg, po administered once daily by H and E staining based histopathological analysis. The class given is organism-based. Particulars: in vivo. In outline:
as §1

The nature of data set [8]: Cardiotoxicity in BALB/c mouse implanted with mouse CT26 cells assessed as effect on heart morphology by measuring cell inflammation at 50 mg/kg, po administered once daily by H and E staining based histopathological analysis. The following applies: in vivo. The class given is toxicity, organism-based. In outline: as §1
Data set [9] deals with T1, Signal transducer and activator of transcription 3 (Homo sapiens, UniProt P40763). Nature of the data set: Inhibition of STAT3 phosphorylation at Y705 residue in human HepG2 cells at 400 nM after 24 to 48 hrs by sandwich-ELISA. The class given is cell-based. In outline: as §3
In data set [10] the target is T1, Signal transducer and activator of transcription 3. The experiment in a line: Inhibition of STAT3 phosphorylation at Y705 residue in human U251 cells at 200 nM after 24 to 48 hrs by sandwich-ELISA. It is filed as cell-based. In outline: as §3
The target is the same in data set [11]. The experiment in a line: Inhibition of STAT3 phosphorylation at Y705 residue in human HepG2 cells at 400 nM after 24 hrs by Western blot analysis. The class given is cell-based. The method, boiled down: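 Cells treated 24 and 48 h. Lysed in RIPA with protease inhibitors, protein quantified by BCA, equal amounts run on 10% SDS-PAGE and transferred to PVDF. Blocked in 5% milk, probed overnight at 4 °C with anti-total STAT3, anti-p-STAT3 (Tyr705) and GAPDH antibodies. ECL detection.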

Data set [12] in a line: Hepatotoxicity in BALB/c mouse implanted with mouse CT26 cells assessed as effect on liver morphology by measuring necrosis at 50 mg/kg, po administered once daily by H and E staining based histopathological analysis. It is filed as toxicity, organism-based. Particulars: in vivo. In outline: as §1

The values that follow come from ChEMBL document CHEMBL4382247, “A novel series of napabucasin derivatives as orally active inhibitors of signal transducer and activator of transcription 3 (STAT3)” (Eur J Med Chem, 2019).

The source made the active and inactive calls. No cut-off for these calls is given here.

T1 sequence (P40763 whole entry): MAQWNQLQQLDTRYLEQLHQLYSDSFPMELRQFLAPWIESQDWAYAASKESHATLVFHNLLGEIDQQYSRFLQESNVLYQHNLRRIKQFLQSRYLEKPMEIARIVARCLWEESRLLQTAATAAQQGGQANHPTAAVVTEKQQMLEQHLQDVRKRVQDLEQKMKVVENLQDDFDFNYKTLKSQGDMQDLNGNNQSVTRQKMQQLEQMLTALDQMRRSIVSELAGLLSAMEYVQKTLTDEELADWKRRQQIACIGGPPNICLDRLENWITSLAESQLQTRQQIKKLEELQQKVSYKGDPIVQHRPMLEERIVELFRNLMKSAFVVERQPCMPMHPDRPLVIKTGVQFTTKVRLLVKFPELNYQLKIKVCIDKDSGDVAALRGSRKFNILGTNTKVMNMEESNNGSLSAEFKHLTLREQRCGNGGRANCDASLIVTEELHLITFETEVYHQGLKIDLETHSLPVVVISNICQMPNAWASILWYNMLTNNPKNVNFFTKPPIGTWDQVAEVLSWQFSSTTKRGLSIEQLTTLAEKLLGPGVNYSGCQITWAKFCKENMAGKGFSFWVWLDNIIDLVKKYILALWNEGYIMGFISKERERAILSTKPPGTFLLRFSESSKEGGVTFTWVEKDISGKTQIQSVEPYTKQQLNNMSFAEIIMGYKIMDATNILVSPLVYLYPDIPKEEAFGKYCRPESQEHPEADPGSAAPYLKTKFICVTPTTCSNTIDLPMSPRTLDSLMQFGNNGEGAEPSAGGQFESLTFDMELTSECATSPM

`O=C(NCCN1CCCCC1)c1cc2c(o1)C(=O)c1ccccc1C2=O`: the Activity entry in data set [1], in [2], in [3], in data set [4], in [5] and in data set [6] was “Non-Toxic” throughout. The Activity result in the data set with HepG2 was “Toxic”; in data set [7], “Non-Toxic”; in data set [8], “Non-Toxic”; in [12], “Non-Toxic”. Further, the “Ratio IC50” value in the data set on U-251 is more than 10. Besides, 140 nM corresponded to half-maximal inhibition in the data set on CT26 (IC50). Besides, the inhibition entry in [9], in [10] and in [11] was “Active” each time.
